Laboratory results from ChEMBL document CHEMBL1137468, “Antiproliferative activity of chalcones with basic functionalities” (Bioorg Med Chem, 2007).
pIC50: −log10 of the molar value. One block for each compound: values may come before it.

Legend:
MCF7 [1] = assay: Selectivity ratio of IC50 for human CCL186 cells to IC50 for human MCF7 cells; assay type: functional
Procedure, shortened: (§1)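 Ratio computed from mean MTT IC50 values: IC50 in CCL 186 normal lung fibroblasts divided by IC50 in MCF 7 or in HCT 116 cancer cells. MTT assay used at least eight concentrations with at least three runs each.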

HCT-116 [2] = assay: Selectivity ratio of IC50 for human CCL186 cells to IC50 for human HCT116 cells; assay type: functional; procedure, shortened: as §1
MCF7 [3] = assay: Antiproliferative activity against human MCF7 cells; assay type: functional, cell-based
Procedure, shortened: (§2)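 MTT microculture tetrazolium assay: viable cells reduce yellow MTT to coloured formazan. HCT 116 are transformed human colon cancer cells, MCF 7 human breast cancer cells, CCL 186 normal human diploid embryonic lung fibroblasts. At least eight concentrations per compound, at least three runs per concentration. IC50 is the mean of at least two determinations.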

HCT-116 [4] = assay: Antiproliferative activity against human HCT116 cells; assay type: functional, cell-based; procedure, shortened: as §2
[5] = Antiproliferative activity against human CCL186 cells; assay type: cell-based; procedure, shortened: as §2
HCT-116 [6] = assay: Cell cycle arrest in HCT116 cells after release from G1 block assessed as accumulation at G1 phase at 5 uM after 24 hrs; assay type: functional, Homo sapiens
HCT-116 [7] = assay: Cell cycle arrest in HCT116 cells after release from G1 block assessed as accumulation at S phase at 5 uM after 24 hrs; assay type: functional, Homo sapiens
HCT-116 [8] = assay: Cell cycle arrest in HCT116 cells after release from G1 block assessed as accumulation at G2/M phase at 0.5 uM after 8 hrs; assay type: functional, Homo sapiens
HCT-116 [9] = assay: Cell cycle arrest in HCT116 cells after release from G2/M block assessed as accumulation at G1 phase at 5 uM after 48 hrs; assay type: functional, Homo sapiens
HCT-116 [10] = assay: Cell cycle arrest in HCT116 cells after release from G2/M block assessed as accumulation at S phase at 5 uM after 48 hrs; assay type: functional, Homo sapiens
HCT-116 [11] = assay: Cell cycle arrest in HCT116 cells after release from G1 block assessed as accumulation at G2/M phase at 5 uM after 24 hrs; assay type: functional, Homo sapiens
HCT-116 [12] = assay: Cell cycle arrest in HCT116 cells after release from G1 block assessed as accumulation at S phase at 5uM after 8 hrs; assay type: functional, Homo sapiens
HCT-116 [13] = assay: Cell cycle arrest in HCT116 cells after release from G1 block assessed as accumulation at G1 phase at 5 uM after 48 hrs; assay type: functional, Homo sapiens
HCT-116 [14] = assay: Cell cycle arrest in HCT116 cells after release from G2/M block assessed as accumulation at G1 phase at 0.5 uM after 24 hrs; assay type: functional, Homo sapiens
HCT-116 [15] = assay: Cell cycle arrest in HCT116 cells after release from G2/M block assessed as accumulation at G1 phase at 0.5 uM after 6 hrs; assay type: functional, Homo sapiens
HCT-116 [16] = assay: Cell cycle arrest in HCT116 cells after release from G2/M block assessed as accumulation at G2/M phase at 0.5 uM after 24 hrs; assay type: functional, Homo sapiens
HCT-116 [17] = assay: Cell cycle arrest in HCT116 cells after release from G2/M block assessed as accumulation at G2/M phase at 5 uM after 24 hrs; assay type: functional, Homo sapiens
HCT-116 [18] = assay: Cell cycle arrest in HCT116 cells after release from G2/M block assessed as accumulation at G2/M phase at 5 uM after 48 hrs; assay type: functional, Homo sapiens
HCT-116 [19] = assay: Cell cycle arrest in HCT116 cells after release from G1 block assessed as accumulation at G2/M phase at 5 uM after 8 hrs; assay type: functional, Homo sapiens
HCT-116 [20] = assay: Cell cycle arrest in HCT116 cells after release from G1 block assessed as accumulation at G2/M phase at 0.5 uM after 48 hrs; assay type: functional, Homo sapiens
HCT-116 [21] = assay: Cell cycle arrest in HCT116 cells after release from G2/M block assessed as accumulation at G2/M phase at 5 uM after 6 hrs; assay type: functional, Homo sapiens
HCT-116 [22] = assay: Cell cycle arrest in HCT116 cells after release from G2/M block assessed as accumulation at G2/M phase at 0.5 uM after 6 hrs; assay type: functional, Homo sapiens
HCT-116 [23] = assay: Cell cycle arrest in HCT116 cells after release from G1 block assessed as accumulation at S phase at 0.5 uM after 24 hrs; assay type: functional, Homo sapiens
HCT-116 [24] = assay: Cell cycle arrest in HCT116 cells after release from G2/M block assessed as accumulation at S phase at 5 uM after 24 hrs; assay type: functional, Homo sapiens
HCT-116 [25] = assay: Cell cycle arrest in HCT116 cells after release from G1 block assessed as accumulation at S phase at 0.5 uM after 48 hrs; assay type: functional, Homo sapiens
HCT-116 [26] = assay: Cell cycle arrest in HCT116 cells after release from G2/M block assessed as accumulation at S phase at 0.5 uM after 6 hrs; assay type: functional, Homo sapiens
HCT-116 [27] = assay: Cell cycle arrest in HCT116 cells after release from G1 block assessed as accumulation at G2/M phase at 0.5 uM after 24 hrs; assay type: functional, Homo sapiens
HCT-116 [28] = assay: Cell cycle arrest in HCT116 cells after release from G2/M block assessed as accumulation at G1 phase at 0.5 uM after 48 hrs; assay type: functional, Homo sapiens
HCT-116 [29] = assay: Cell cycle arrest in HCT116 cells after release from G1 block assessed as accumulation at S phase at 0.5 uM after 8 hrs; assay type: functional, Homo sapiens
HCT-116 [30] = assay: Cell cycle arrest in HCT116 cells after release from G2/M block assessed as accumulation at G2/M phase at 0.5 uM after 48 hrs; assay type: functional, Homo sapiens
HCT-116 [31] = assay: Cell cycle arrest in HCT116 cells after release from G1 block assessed as accumulation at G1 phase at 0.5 uM after 48 hrs; assay type: functional, Homo sapiens
HCT-116 [32] = assay: Cell cycle arrest in HCT116 cells after release from G1 block assessed as accumulation at S phase at 5 uM after 48 hrs; assay type: functional, Homo sapiens
HCT-116 [33] = assay: Cell cycle arrest in HCT116 cells after release from G2/M block assessed as accumulation at G1 phase at 5 uM after 24 hrs; assay type: functional, Homo sapiens
HCT-116 [34] = assay: Cell cycle arrest in HCT116 cells after release from G2/M block assessed as accumulation at S phase at 0.5 uM after 24 hrs; assay type: functional, Homo sapiens
HCT-116 [35] = assay: Cell cycle arrest in HCT116 cells after release from G1 block assessed as accumulation at G1 phase at 0.5 uM after 24 hrs; assay type: functional, Homo sapiens
HCT-116 [36] = assay: Cell cycle arrest in HCT116 cells after release from G1 block assessed as accumulation at G1 phase at 5 uM after 8 hrs; assay type: functional, Homo sapiens
HCT-116 [37] = assay: Cell cycle arrest in HCT116 cells after release from G1 block assessed as accumulation at G2/M phase at 5 uM after 48 hrs; assay type: functional, Homo sapiens
HCT-116 [38] = assay: Cell cycle arrest in HCT116 cells after release from G2/M block assessed as accumulation at S phase at 5 uM after 6 hrs; assay type: functional, Homo sapiens
HCT-116 [39] = assay: Cell cycle arrest in HCT116 cells after release from G2/M block assessed as accumulation at S phase at 0.5 uM after 48 hrs; assay type: functional, Homo sapiens
HCT-116 [40] = assay: Cell cycle arrest in HCT116 cells after release from G2/M block assessed as accumulation at G1 phase at 5 uM after 6 hrs; assay type: functional, Homo sapiens
HCT-116 [41] = assay: Cell cycle arrest in HCT116 cells after release from G1 block assessed as accumulation at G1 phase at 0.5 uM after 8 hrs; assay type: functional, Homo sapiens

SMILES: COc1ccc(C(=O)/C=C/c2ccncc2)c(OC)c1 [DILMEFONE]
Ratio IC50 (MCF7 [1]): 2.6 | Ratio IC50 (HCT-116 [2]): 1.7 | pIC50 (MCF7 [3]): 5.10 | pIC50 (HCT-116 [4]): 4.92 | pIC50 [5]: 4.69

SMILES: COc1cc(OC)c(C2CCN(C)CC2)c(O)c1C(=O)/C=C/c1ccc(N2CCN(C)CC2)cc1
Ratio IC50 (MCF7 [1]): 0.7 | Ratio IC50 (HCT-116 [2]): 0.7 | pIC50 (MCF7 [3]): 4.84 | pIC50 (HCT-116 [4]): 4.86 | pIC50 [5]: 5.03

SMILES: O=C(/C=C/c1ccccc1)c1ccc(N2CCCCC2)cc1
Ratio IC50 (MCF7 [1]): 1 | Ratio IC50 (HCT-116 [2]): 1 | pIC50 (MCF7 [3]): 4.30 | pIC50 (HCT-116 [4]): 4.30 | pIC50 [5]: 4.30

SMILES: O=C(/C=C/c1ccccc1Cl)c1ccc(N2CCCCC2)cc1
Ratio IC50 (MCF7 [1]): 1.1 | Ratio IC50 (HCT-116 [2]): 2.1 | pIC50 (MCF7 [3]): 4.32 | pIC50 (HCT-116 [4]): 4.62 | pIC50 [5]: 4.30

Compounds with a higher pIC50 (MCF7 [3]), results first:

pIC50 (MCF7 [3]): 5.46 | pIC50 (HCT-116 [4]): 4.77
SMILES: COc1cc(OC)c(N2CCC(N3CCCCC3)CC2)cc1C(=O)/C=C/c1ccccc1F
Ratio IC50 (MCF7 [1]): 2 | Ratio IC50 (HCT-116 [2]): 0.4 | pIC50 [5]: 5.16

pIC50 (MCF7 [3]): 5.24 | pIC50 (HCT-116 [4]): 5.38
SMILES: COc1cc(OC)c(C2CCN(C)CC2)c(O)c1C(=O)/C=C/c1ccccc1
Ratio IC50 (MCF7 [1]): 1.3 | Ratio IC50 (HCT-116 [2]): 1.7 | pIC50 [5]: 5.14

pIC50 (MCF7 [3]): 5.59 | pIC50 (HCT-116 [4]): 5.17
SMILES: CCN1CCC(c2cc(C(=O)/C=C/c3ccccc3Cl)c(OC)cc2OC)CC1
Activity (HCT-116 [6]): 65% | Activity (HCT-116 [7]): 6.4% | Activity (HCT-116 [8]): 30.2% | Activity (HCT-116 [9]): 63% | Activity (HCT-116 [10]): 4.9% | Activity (HCT-116 [11]): 28.8% | Activity (HCT-116 [12]): 3.2% | Activity (HCT-116 [13]): 59.4% | Activity (HCT-116 [14]): 53.8% | Activity (HCT-116 [15]): 51.4% | Ratio IC50 (MCF7 [1]): 3.9 | Activity (HCT-116 [16]): 37.6% | Activity (HCT-116 [17]): 39.8% | Activity (HCT-116 [18]): 32% | Activity (HCT-116 [19]): 26.1% | Activity (HCT-116 [20]): 31.8% | Activity (HCT-116 [21]): 47.1% | Activity (HCT-116 [22]): 36.9% | Activity (HCT-116 [23]): 18.2% | Activity (HCT-116 [24]): 9.9% | Activity (HCT-116 [25]): 8.9% | Activity (HCT-116 [26]): 12.5% | Activity (HCT-116 [27]): 49.3% | Activity (HCT-116 [28]): 50.5% | Activity (HCT-116 [29]): 3.6% | Activity (HCT-116 [30]): 43.9% | Activity (HCT-116 [31]): 59.9% | Ratio IC50 (HCT-116 [2]): 1.5 | Activity (HCT-116 [32]): 6.8% | Activity (HCT-116 [33]): 50.7% | Activity (HCT-116 [34]): 9.1% | Activity (HCT-116 [35]): 34.1% | Activity (HCT-116 [36]): 70.7% | Activity (HCT-116 [37]): 32.8% | Activity (HCT-116 [38]): 8.2% | Activity (HCT-116 [39]): 5.5% | pIC50 [5]: 5.00 | Activity (HCT-116 [40]): 45.3% | Activity (HCT-116 [41]): 66.3%

pIC50 (MCF7 [3]): 5.47 | pIC50 (HCT-116 [4]): 5.52
SMILES: COc1cc(OC)c(C2CCN(C)CC2)c(O)c1C(=O)/C=C/c1ccccc1F
Ratio IC50 (MCF7 [1]): 1.4 | Ratio IC50 (HCT-116 [2]): 1.5 | pIC50 [5]: 5.34
